Measured values: ChEMBL document CHEMBL1811874, “The effect of sulfonate leaving groups on the hypoxia-selective toxicity of nitro analogs of the duocarmycins” (Bioorg Med Chem, 2011)
≈ marks a conversion by molar mass, not a printed value.

Key:
[1] = tested on: HCT-116; experiment: Hypoxic cytotoxicity ratio, ratio of IC50 for human HCT116 cells in oxic (aerobic) condition to IC50 for human HCT116 cells in hypoxic (anoxic) conditions; type: functional
Method in brief: (§1)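 HCR was calculated as IC50(oxic)/IC50(hypoxic) after 4 h drug exposure at 20% O₂ or <20 ppm O₂, with SRB read-out 5 days later.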

[2] = tested on: SK-OV-3; experiment: Cytotoxicity against human SKOV3 cells assessed as reduction of cell density incubated for 4 hrs in hypoxic (anoxic) condition measured 5 days post dose by SRB assay; type: functional, cell-based
Method in brief: (§2)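 Log-phase monolayers given a 4 h drug exposure under aerobic (20% O₂) or anoxic (<20 ppm O₂) conditions. Cells were then stained with sulforhodamine B 5 days later. IC50 was interpolated as the concentration that cut cell density to 50% of same-plate controls. Values are means of two to seven experiments.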

[3] = tested on: PC-3; experiment: Cytotoxicity against human PC3 cells assessed as reduction of cell density incubated for 4 hrs in hypoxic (anoxic) condition measured 5 days post dose by SRB assay; type: functional, cell-based; method in brief: as §2
[4] = tested on: SiHa; experiment: Cytotoxicity against human SiHa cells assessed as reduction of cell density incubated for 4 hrs in oxic (aerobic) condition measured 5 days post dose by SRB assay; type: functional, cell-based; method in brief: as §2
[5] = tested on: HT-29; experiment: Cytotoxicity against human HT-29 cells assessed as reduction of cell density incubated for 4 hrs in hypoxic (anoxic) condition measured 5 days post dose by SRB assay; type: functional, cell-based; method in brief: as §2
[6] = tested on: A549; experiment: Hypoxic cytotoxicity ratio, ratio of IC50 for human A549 cells in oxic (aerobic) condition to IC50 for human A549 cells in hypoxic (anoxic) conditions; type: functional; method in brief: as §1
[7] = tested on: C-33-A; experiment: Cytotoxicity against human C33A cells assessed as reduction of cell density incubated for 4 hrs in oxic (aerobic) condition measured 5 days post dose by SRB assay; type: functional, cell-based; method in brief: as §2
[8] = Solubility in alphaMEM culture medium containing 5% FCS at 22 degC; type: physicochemical
Method in brief: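 Solubility was measured in αMEM with 5% FCS, equilibrated with 5% CO₂/air, at 22 °C.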

[9] = tested on: SK-OV-3; experiment: Cytotoxicity against human SKOV3 cells assessed as reduction of cell density incubated for 4 hrs in oxic (aerobic) condition measured 5 days post dose by SRB assay; type: functional, cell-based; method in brief: as §2
[10] = tested on: A549; experiment: Cytotoxicity against human A549 cells over-expressing human NADPH/cytochrome P450 oxidoreductase assessed as reduction of cell density incubated for 4 hrs in oxic (aerobic) condition measured 5 days post dose by SRB assay; type: functional, cell-based; method in brief: as §2
[11] = tested on: NCI-H460; experiment: Hypoxic cytotoxicity ratio, ratio of IC50 for human H460 cells in oxic (aerobic) condition to IC50 for human H460 cells in hypoxic (anoxic) conditions; type: functional; method in brief: as §1
[12] = tested on: SiHa; experiment: Cytotoxicity against human SiHa cells assessed as reduction of cell density incubated for 4 hrs in hypoxic (anoxic) condition measured 5 days post dose by SRB assay; type: functional, cell-based; method in brief: as §2
[13] = tested on: HCT-116; experiment: Cytotoxicity against human HCT116 cells assessed as reduction of cell density incubated for 4 hrs in oxic (aerobic) condition measured 5 days post dose by SRB assay; type: functional, cell-based; method in brief: as §2
[14] = tested on: C-33-A; experiment: Cytotoxicity against human C33A cells assessed as reduction of cell density incubated for 4 hrs in hypoxic (anoxic) condition measured 5 days post dose by SRB assay; type: functional, cell-based; method in brief: as §2
[15] = Cytotoxicity against human H1299 cells assessed as reduction of cell density incubated for 4 hrs in oxic (aerobic) condition measured 5 days post dose by SRB assay; type: functional, cell-based; conditions: NCI-H1299; method in brief: as §2
[16] = tested on: NCI-H460; experiment: Cytotoxicity against human H460 cells assessed as reduction of cell density incubated for 4 hrs in hypoxic (anoxic) condition measured 5 days post dose by SRB assay; type: functional, cell-based; method in brief: as §2
[17] = tested on: A-375; experiment: Cytotoxicity against human A375 cells assessed as reduction of cell density incubated for 4 hrs in hypoxic (anoxic) condition measured 5 days post dose by SRB assay; type: functional, cell-based; method in brief: as §2
[18] = tested on: A549; experiment: Hypoxic cytotoxicity ratio, ratio of IC50 for human A549 cells ells over-expressing human NADPH/cytochrome P450 oxidoreductase in oxic (aerobic) condition to IC50 for human A549 cells ells over-expressing human NADPH/cytochrome P450 oxidoreductase in hypoxic (anoxic) conditions; type: functional; method in brief: as §1
[19] = tested on: C-33-A; experiment: Hypoxic cytotoxicity ratio, ratio of IC50 for human C33A cells in oxic (aerobic) condition to IC50 for human C33A cells in hypoxic (anoxic) conditions; type: functional; method in brief: as §1
[20] = tested on: NCI-H460; experiment: Cytotoxicity against human H460 cells assessed as reduction of cell density incubated for 4 hrs in oxic (aerobic) condition measured 5 days post dose by SRB assay; type: functional, cell-based; method in brief: as §2
[21] = tested on: SiHa; experiment: Hypoxic cytotoxicity ratio, ratio of IC50 for human SiHa cells in oxic (aerobic) condition to IC50 for human SiHa cells in hypoxic (anoxic) conditions; type: functional; method in brief: as §1
[22] = tested on: A549; experiment: Cytotoxicity against human A549 cells ells over-expressing human NADPH/cytochrome P450 oxidoreductase assessed as reduction of cell density incubated for 4 hrs in hypoxic (anoxic) condition measured 5 days post dose by SRB assay; type: functional, cell-based; method in brief: as §2
[23] = tested on: A549; experiment: Cytotoxicity against human A549 cells assessed as reduction of cell density incubated for 4 hrs in hypoxic (anoxic) condition measured 5 days post dose by SRB assay; type: functional, cell-based; method in brief: as §2
[24] = Cytotoxicity against human H1299 cells assessed as reduction of cell density incubated for 4 hrs in hypoxic (anoxic) condition measured 5 days post dose by SRB assay; type: functional, cell-based; conditions: NCI-H1299; method in brief: as §2
[25] = tested on: SK-OV-3; experiment: Hypoxic cytotoxicity ratio, ratio of IC50 for human SKOV3 cells in oxic (aerobic) condition to IC50 for human SKOV3 cells in hypoxic (anoxic) conditions; type: functional; method in brief: as §1
[26] = tested on: HT-29; experiment: Cytotoxicity against human HT-29 cells assessed as reduction of cell density incubated for 4 hrs in oxic (aerobic) condition measured 5 days post dose by SRB assay; type: functional, cell-based; method in brief: as §2
[27] = tested on: A549; experiment: Cytotoxicity against human A549 cells assessed as reduction of cell density incubated for 4 hrs in oxic (aerobic) condition measured 5 days post dose by SRB assay; type: functional, cell-based; method in brief: as §2
[28] = tested on: A-375; experiment: Hypoxic cytotoxicity ratio, ratio of IC50 for human A375 cells in oxic (aerobic) condition to IC50 for human A375 cells in hypoxic (anoxic) conditions; type: functional; method in brief: as §1
[29] = Hypoxic cytotoxicity ratio, ratio of IC50 for human H1299 cells in oxic (aerobic) condition to IC50 for human H1299 cells in hypoxic (anoxic) conditions; type: functional, NCI-H1299; method in brief: as §1
[30] = tested on: PC-3; experiment: Cytotoxicity against human PC3 cells assessed as reduction of cell density incubated for 4 hrs in oxic (aerobic) condition measured 5 days post dose by SRB assay; type: functional, cell-based; method in brief: as §2
[31] = tested on: A-375; experiment: Cytotoxicity against human A375 cells assessed as reduction of cell density incubated for 4 hrs in oxic (aerobic) condition measured 5 days post dose by SRB assay; type: functional, cell-based; method in brief: as §2
[32] = tested on: PC-3; experiment: Hypoxic cytotoxicity ratio, ratio of IC50 for human PC3 cells in oxic (aerobic) condition to IC50 for human PC3 cells in hypoxic (anoxic) conditions; type: functional; method in brief: as §1
[33] = tested on: HCT-116; experiment: Cytotoxicity against human HCT116 cells assessed as reduction of cell density incubated for 4 hrs in hypoxic (anoxic) condition measured 5 days post dose by SRB assay; type: functional, cell-based; method in brief: as §2
[34] = tested on: HT-29; experiment: Hypoxic cytotoxicity ratio, ratio of IC50 for human HT-29 cells in oxic (aerobic) condition to IC50 for human HT-29 cells in hypoxic (anoxic) conditions; type: functional; method in brief: as §1

COc1cc2cc(C(=O)N3CC(COS(=O)(=O)Cc4ccccc4)c4c3cc([N+](=O)[O-])c3ccccc43)[nH]c2c(OC)c1OC (centres undefined)
Ratio IC50 [1]: 12.1
IC50 [2]: 82 nM
IC50 [3]: 210 nM
IC50 [4]: 3000 nM
IC50 [5]: 360 nM
Ratio IC50 [6]: 3.73
IC50 [7]: 430 nM
solubility [8]: 17 µM (≈ 10.7 µg/mL)
IC50 [9]: 12000 nM
IC50 [10]: 930 nM
Ratio IC50 [11]: 7.19
IC50 [12]: 450 nM
IC50 [13]: 530 nM
IC50 [14]: 33 nM
IC50 [15]: 510 nM
IC50 [16]: 100 nM
IC50 [17]: 410 nM
Ratio IC50 [18]: 16.5
Ratio IC50 [19]: 15.6
IC50 [20]: 250 nM
Ratio IC50 [21]: 30.1
IC50 [22]: 95 nM
IC50 [23]: 400 nM
IC50 [24]: 160 nM
Ratio IC50 [25]: 246
IC50 [26]: 9800 nM
IC50 [27]: 1080 nM
Ratio IC50 [28]: 4.12
Ratio IC50 [29]: 3.6
IC50 [30]: 1900 nM
IC50 [31]: 1230 nM
Ratio IC50 [32]: 10.2
IC50 [33]: 50 nM
Ratio IC50 [34]: 37
